Measured values gathered from unrelated publications.
Each line is one published result; the experiments were not run side by side.
Target: Serine/threonine-protein kinase 25 (STK25, Homo sapiens, UniProt O00506)

CCC(=O)N[C@H]1CC[C@@H](C(=O)N(C)c2ccc(-c3nc4ccccc4o3)cc2)C1  remaining binding (cell-free assay; competition with immobilised ligand; 1 µM): 100%
Nc1ncc2c(n1)-c1c([nH]c3ccc(C#CC4CC4)cc13)CCCC2  remaining binding (binding; competition with immobilised ligand; 1 µM): 100%
N#CC1(c2ccccn2)CCN(Cc2cc(C(=O)N3CCCC3)c(=O)n3ccccc23)CC1  remaining binding (cell-free assay; competition with immobilised ligand; 1 µM): 97%
C[C@@H](c1ccc(-n2cnc3c(N)ncnc32)cc1)N1CCc2nn(C)c(Cc3ccccc3)c2C1=O  remaining binding (binding; competition with immobilised ligand; 0.1 µM): 86%
O=C(NCCCN1CCOCC1)c1ccc(Nc2ncc(Cl)c(-c3ccc(Cl)s3)n2)cc1  remaining binding (binding; competition with immobilised ligand; 1 µM): 89%
COc1cnc(Nc2cccc(S(N)(=O)=O)c2)nc1N1CCN(c2ccccc2)C(=O)C1  remaining binding (binding; competition with immobilised ligand; 1 µM): 100%
c1ccc(N2CCN(Cc3nc4ccccc4[nH]3)CC2)nc1  remaining binding (binding; competition with immobilised ligand; 1 µM): 94%
COc1ncc2cc3ccccc3nc2c1C#N  remaining binding (cell-free assay; competition with immobilised ligand; 5 µM): 100%
CN(C)c1nccc(-c2cnn3ncccc23)n1  remaining binding (binding; 1 µM): 90%
Cc1cnc(Nc2ccc(C(=O)N3CCC(N4CCCC4)CC3)cc2)nc1-c1cc2ccccc2s1  remaining binding (binding; competition with immobilised ligand; 1 µM): 21%
O=C(NCCCC1CCCCC1)c1ccc(CNC(=O)c2cnn(-c3ccccc3)c2C(F)(F)F)cc1  remaining binding (cell-free assay; competition with immobilised ligand; 0.1 µM): 81%
Cc1cnn2ncc(-c3ccnc(N(C)C)n3)c2c1  remaining binding (binding; 1 µM): 100%
O=C(Nc1c[nH]nc1C(=O)NC1CCNCC1)c1cc(F)cc(F)c1  remaining binding (binding; competition with immobilised ligand; 1 µM): 85%
c1cnn2ncc(-c3ccnc(N4CCC45COC5)n3)c2c1  remaining binding (binding; 1 µM): 100%
CN(C)C(=O)Cn1cc(-c2nc(C3(c4ccc(-c5cnc(N)nc5)cc4)CC3)no2)cn1  remaining binding (cell-free assay; competition with immobilised ligand; 1 µM): 100%
C[C@@H]1CCN(c2nccc(-c3cnn4ncccc34)n2)C1  remaining binding (binding; 1 µM): 100%
CCS(=O)(=O)c1cc2cc(C[C@@](O)(CC(C)(C)c3ccc(F)cc3C(N)=O)C(F)(F)F)[nH]c2cn1  remaining binding (cell-free assay; competition with immobilised ligand; 1 µM): 87%
N[C@H]1CCN(c2nccc(-c3cnn4ncccc34)n2)C1  remaining binding (binding; 1 µM): 100%
COc1cnc(Nc2cccc(S(N)(=O)=O)c2)nc1N1CCN(c2ccccc2)CC1  remaining binding (binding; competition with immobilised ligand; 1 µM): 100%
CN(CCCC(F)(F)F)c1nccc(-c2cnn3ncccc23)n1  remaining binding (binding; 1 µM): 100%
O=C(c1ccc(Nc2ncc(Cl)c(-c3ccc(Cl)s3)n2)cc1)N1CCC(N2CCCC2)CC1  remaining binding (binding; competition with immobilised ligand; 1 µM): 22%
